Measurements taken from ChEMBL document CHEMBL1811758, “Inhibition of monoamine oxidase by C5-substituted phthalimide analogues” (Bioorg Med Chem, 2011).

What was measured:
[1] = molecular target: T1, Amine oxidase [flavin-containing] B (Homo sapiens, UniProt P27338); experiment: Inhibition of human recombinant MAOB expressed in insect cells using kynuramine substrate by fluorescence spectroscopy
T1 sequence (P27338 whole entry): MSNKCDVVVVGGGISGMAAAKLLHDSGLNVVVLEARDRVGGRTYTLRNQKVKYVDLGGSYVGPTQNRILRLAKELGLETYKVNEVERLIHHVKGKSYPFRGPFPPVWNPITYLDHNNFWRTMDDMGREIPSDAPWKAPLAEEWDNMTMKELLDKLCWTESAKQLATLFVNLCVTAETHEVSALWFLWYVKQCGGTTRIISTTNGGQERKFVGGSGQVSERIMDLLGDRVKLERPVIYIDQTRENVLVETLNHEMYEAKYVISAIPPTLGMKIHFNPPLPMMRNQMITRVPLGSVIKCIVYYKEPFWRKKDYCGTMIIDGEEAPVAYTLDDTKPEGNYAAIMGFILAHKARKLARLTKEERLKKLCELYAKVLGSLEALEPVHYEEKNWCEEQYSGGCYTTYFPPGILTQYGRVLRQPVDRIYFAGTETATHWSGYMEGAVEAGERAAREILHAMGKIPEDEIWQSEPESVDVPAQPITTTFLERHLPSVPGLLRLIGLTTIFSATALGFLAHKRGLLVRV

[2] = molecular target: T1, Amine oxidase [flavin-containing] B; experiment: Inhibition of human recombinant MAOB expressed in insect cells using kynuramine substrate using Cheng and Prusoff equation by fluorescence spectroscopy
[3] = molecular target: T2, Amine oxidase [flavin-containing] A (Homo sapiens, UniProt P21397); experiment: Inhibition of human recombinant MAOA expressed in insect cells using kynuramine substrate using Cheng and Prusoff equation by fluorescence spectroscopy
T2 sequence (P21397 whole entry): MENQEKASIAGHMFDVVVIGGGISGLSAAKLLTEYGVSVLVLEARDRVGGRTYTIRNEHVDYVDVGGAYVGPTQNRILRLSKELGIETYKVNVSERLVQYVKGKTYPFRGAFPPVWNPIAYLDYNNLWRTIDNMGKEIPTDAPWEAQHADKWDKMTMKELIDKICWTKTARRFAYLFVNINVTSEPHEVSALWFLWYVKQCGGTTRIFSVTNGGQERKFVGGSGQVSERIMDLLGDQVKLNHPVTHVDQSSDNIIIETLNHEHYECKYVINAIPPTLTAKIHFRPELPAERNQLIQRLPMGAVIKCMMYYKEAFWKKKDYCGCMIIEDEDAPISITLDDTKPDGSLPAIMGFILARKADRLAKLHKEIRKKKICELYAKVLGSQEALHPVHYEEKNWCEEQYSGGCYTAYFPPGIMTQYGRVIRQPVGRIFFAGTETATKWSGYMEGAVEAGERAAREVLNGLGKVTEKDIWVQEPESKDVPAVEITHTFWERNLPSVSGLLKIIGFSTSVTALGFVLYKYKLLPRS

[4] = molecular target: T2, Amine oxidase [flavin-containing] A; experiment: Inhibition of human recombinant MAOA expressed in insect cells using kynuramine substrate by fluorescence spectroscopy
Homo sapiens = organism: Homo sapiens; experiment: Selectivity index, ratio of Ki for human recombinant MAOA to Ki for human recombinant MAOB
Outline: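 Recombinant human MAO-A and MAO-B from baculovirus-infected insect-cell microsomes. Kynuramine at 45 µM (A) or 30 µM (B) final, in 100 mM potassium phosphate pH 7.4 made isotonic with KCl. 37 °C for 20 min, stopped with NaOH; 4-hydroxyquinoline fluorescence read at ex 310/em 400 nm. IC50 from 9–10 concentrations, duplicate. Ki = IC50/(1+[S]/Km), Km 16.1 (A), 22.7 µM (B); ratio Ki(A)/Ki(B).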

[5] = molecular target: T1, Amine oxidase [flavin-containing] B; experiment: Inhibition of human recombinant MAOB expressed in insect cells using kynuramine substrate at 100 uM by fluorescence spectroscopy
Outline: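 Single-point MAO-B assay: inhibitor at a maximum of 100 µM, kynuramine 30 µM final, 20 min at 37 °C in isotonic 100 mM potassium phosphate, pH 7.4. NaOH was added to stop the reaction, and 4-hydroxyquinoline was measured by fluorescence (ex 310/em 400 nm). Duplicate determinations were made, with percent inhibition reported.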

[6] = molecular target: T2, Amine oxidase [flavin-containing] A; experiment: Inhibition of human recombinant MAOA expressed in insect cells using kynuramine substrate at 100 uM by fluorescence spectroscopy
Outline: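 MAO-A (insect-cell microsomes) was incubated with kynuramine (45 µM final) for 20 min at 37 °C in isotonic phosphate buffer, pH 7.4, with inhibitor at a maximum tested concentration of 100 µM. The reaction was stopped with NaOH, and 4-hydroxyquinoline was read fluorometrically (ex 310/em 400 nm). Percent inhibition is the mean of duplicates.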

[7] = molecular target: T1, Amine oxidase [flavin-containing] B; experiment: Time dependent inhibition of human recombinant MAOB expressed in insect cells at 5 uM preincubated 0 to 60 mins before kynuramine substrate addition by fluorescence spectroscopy
Outline: (§1)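 Enzyme (0.03 mg/mL) was preincubated with inhibitor for 0, 15, 30 or 60 min at 37 °C in isotonic 100 mM potassium phosphate, pH 7.4. Preincubation inhibitor was 13.42 µM for MAO-A and 5.00 µM for MAO-B. Kynuramine was then added (45 µM for MAO-A, 30 µM for MAO-B), giving final enzyme 0.015 mg/mL and final inhibitor 6.71 µM (A) or 2.5 µM (B). After 15 min at 37 °C and NaOH stop, 4-hydroxyquinoline fluorescence was read, in triplicate.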

[8] = molecular target: T2, Amine oxidase [flavin-containing] A; experiment: Reversible inhibition of human recombinant MAOA expressed in insect cells using kynuramine substrate by Lineweaver-Burk plot
Outline: (§2)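 Kynuramine at 15, 30, 60 and 90 µM; MAO-A at 0.015 mg/mL in the reaction; inhibitor at 0, 1.7, 3.4 and 6.8 µM. Reactions ran in isotonic potassium phosphate (100 mM, pH 7.4) at 37 °C for 20 min and were stopped with NaOH. Initial rates were read by 4-hydroxyquinoline fluorescence (ex 310/em 400 nm) and plotted double-reciprocally.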

[9] = molecular target: T1, Amine oxidase [flavin-containing] B; experiment: Competitive inhibition of human recombinant MAOB expressed in insect cells using kynuramine substrate by Lineweaver-Burk plot
Outline: (§3)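 Initial MAO-B rates (0.015 mg/mL enzyme) were measured at kynuramine 15, 30, 60 and 90 µM, without inhibitor and with 0.625, 1.25 or 2.5 µM inhibitor. Incubation was 20 min at 37 °C in isotonic 100 mM potassium phosphate, pH 7.4, followed by NaOH stop. 4-Hydroxyquinoline fluorescence (ex 310/em 400 nm) was read, and Lineweaver–Burk plots were drawn.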

[10] = molecular target: T1, Amine oxidase [flavin-containing] B; experiment: Reversible inhibition of human recombinant MAOB expressed in insect cells using kynuramine substrate by Lineweaver-Burk plot; outline: as §3
[11] = molecular target: T2, Amine oxidase [flavin-containing] A; experiment: Competitive inhibition of human recombinant MAOA expressed in insect cells using kynuramine substrate by Lineweaver-Burk plot; outline: as §2
[12] = molecular target: T2, Amine oxidase [flavin-containing] A; experiment: Time dependent inhibition of human recombinant MAOA expressed in insect cells at 13.42 uM preincubated 0 to 60 mins before kynuramine substrate addition by fluorescence spectroscopy; outline: as §1

IC50 [1] [µM]	Ki [2] [µM]	Ki [3] [µM]	IC50 [4] [µM]	Ratio Ki (Homo sapiens)	Compound	other results
0.033	0.01	0.2	0.92	17	O=C1NC(=O)c2cc(Oc3ccc4ccccc4c3)ccc21	–
134	–	–	–	–	O=C1NC(=O)c2ccccc21 [PHTHALIMIDE]	–

More lines, now with the values behind:

Compound	IC50 [1] [µM]	Ki [2] [µM]	Ki [3] [µM]	IC50 [4] [µM]	Ratio Ki (Homo sapiens)	other results
O=C1NC(=O)c2cc(OC/C=C/c3ccccc3)ccc21	0.046	0.02	2.37	8.99	120	–
O=C1c2ccccc2C(=O)N1c1ccccc1 [N-PHENYL-PHTHALIMIDE]	–	–	–	–	–	inhibition at 100 µM [5]: 50.3%; inhibition at 100 µM [6]: 10.5%
O=C1NC(=O)c2cc(Oc3ccccc3)ccc21	2.49	1.07	1.54	5.85	1	TDI [7]: Not Active; inhibition (INH) [8]: Active; inhibition (INH) [9]: Active; inhibition (INH) [10]: Active; inhibition (INH) [11]: Active; TDI [12]: Not Active
O=C1NC(=O)c2cc(OCCCc3ccccc3)ccc21	0.05	0.02	0.46	1.73	21	–
O=C1NC(=O)c2cc(Oc3ccc(Br)cc3)ccc21	0.055	0.024	0.285	1.08	12	–
O=C1c2ccccc2C(=O)N1Cc1ccccc1	–	–	–	–	–	inhibition at 100 µM [5]: 20.2%; inhibition (INH) ([6]; 100 µM): Not Active
